Legend:
[1] = molecular target: T1, Adrenergic receptor alpha-1 (Rattus norvegicus, UniProt P15823+P23944+P43140); assay: Ability to displace [3H]prazosin from alpha-1 adrenergic receptor in rat brain homogenates in vitro; assay type: tissue-based
T1 sequence (P15823 whole entry): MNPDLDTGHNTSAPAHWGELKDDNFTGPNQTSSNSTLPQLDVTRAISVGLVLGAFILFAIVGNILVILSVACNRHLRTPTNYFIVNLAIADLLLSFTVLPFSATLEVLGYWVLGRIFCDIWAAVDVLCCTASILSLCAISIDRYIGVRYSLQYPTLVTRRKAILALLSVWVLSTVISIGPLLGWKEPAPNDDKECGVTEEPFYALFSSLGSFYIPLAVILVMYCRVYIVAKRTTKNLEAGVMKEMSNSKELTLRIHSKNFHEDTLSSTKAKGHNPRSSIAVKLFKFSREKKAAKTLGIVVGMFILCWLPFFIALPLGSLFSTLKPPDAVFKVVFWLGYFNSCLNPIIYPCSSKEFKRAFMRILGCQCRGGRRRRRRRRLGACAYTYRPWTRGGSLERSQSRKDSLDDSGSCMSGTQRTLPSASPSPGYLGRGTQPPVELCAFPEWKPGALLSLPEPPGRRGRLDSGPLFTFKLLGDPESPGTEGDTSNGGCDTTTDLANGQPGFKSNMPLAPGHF
T1 sequence (P23944 whole entry): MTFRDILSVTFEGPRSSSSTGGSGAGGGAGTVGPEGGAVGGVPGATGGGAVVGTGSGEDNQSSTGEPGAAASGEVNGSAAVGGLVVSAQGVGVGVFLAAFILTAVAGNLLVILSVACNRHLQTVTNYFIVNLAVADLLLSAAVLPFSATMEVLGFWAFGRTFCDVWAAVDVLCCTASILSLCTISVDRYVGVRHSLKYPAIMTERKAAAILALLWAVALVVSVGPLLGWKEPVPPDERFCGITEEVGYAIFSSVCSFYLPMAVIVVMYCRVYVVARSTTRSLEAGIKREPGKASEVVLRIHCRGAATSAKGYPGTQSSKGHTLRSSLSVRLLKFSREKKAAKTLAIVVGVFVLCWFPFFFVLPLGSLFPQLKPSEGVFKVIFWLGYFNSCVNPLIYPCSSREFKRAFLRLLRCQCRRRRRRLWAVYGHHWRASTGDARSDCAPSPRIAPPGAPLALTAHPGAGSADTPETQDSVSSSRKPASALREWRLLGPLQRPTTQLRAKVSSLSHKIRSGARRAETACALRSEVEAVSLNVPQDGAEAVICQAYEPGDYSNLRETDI
T1 sequence (P43140 whole entry): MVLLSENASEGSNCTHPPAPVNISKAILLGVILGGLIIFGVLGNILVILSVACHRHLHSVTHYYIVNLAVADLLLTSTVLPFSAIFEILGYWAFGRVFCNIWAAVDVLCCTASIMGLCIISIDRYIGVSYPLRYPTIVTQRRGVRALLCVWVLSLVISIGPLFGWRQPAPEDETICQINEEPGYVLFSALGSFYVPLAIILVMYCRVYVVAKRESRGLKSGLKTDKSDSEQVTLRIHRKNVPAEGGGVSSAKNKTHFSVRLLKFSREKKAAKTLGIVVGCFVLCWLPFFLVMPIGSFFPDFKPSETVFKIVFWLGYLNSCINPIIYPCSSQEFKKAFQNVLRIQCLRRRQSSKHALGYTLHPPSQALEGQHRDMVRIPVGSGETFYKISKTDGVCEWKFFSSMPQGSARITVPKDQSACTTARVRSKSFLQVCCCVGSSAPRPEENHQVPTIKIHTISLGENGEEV
In short: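 Rat brain cortex membranes in 50 mM Tris pH 7.7, washed at 48000g, final resuspension 150 volumes. Incubated with 0.03 nM [3H]prazosin and graded test concentrations for 90 min at 25 °C. Unlabeled phentolamine (10 μM) defined nonspecific binding. Filtered on GF/B, scintillation counted. Triplicate assays; IC50 from logit plot converted to apparent Ki via Cheng–Prusoff.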

[2] = molecular target: T2, Adrenergic receptor alpha-2 (Rattus norvegicus, UniProt P22086+P19328+P22909); assay: In vitro antagonistic activity against alpha-2 adrenergic receptor in isolated electrically stimulated rat vas deferens (clonidine-induced decrease in twitch height); assay type: functional, tissue-based
T2 sequence (P22086 whole entry): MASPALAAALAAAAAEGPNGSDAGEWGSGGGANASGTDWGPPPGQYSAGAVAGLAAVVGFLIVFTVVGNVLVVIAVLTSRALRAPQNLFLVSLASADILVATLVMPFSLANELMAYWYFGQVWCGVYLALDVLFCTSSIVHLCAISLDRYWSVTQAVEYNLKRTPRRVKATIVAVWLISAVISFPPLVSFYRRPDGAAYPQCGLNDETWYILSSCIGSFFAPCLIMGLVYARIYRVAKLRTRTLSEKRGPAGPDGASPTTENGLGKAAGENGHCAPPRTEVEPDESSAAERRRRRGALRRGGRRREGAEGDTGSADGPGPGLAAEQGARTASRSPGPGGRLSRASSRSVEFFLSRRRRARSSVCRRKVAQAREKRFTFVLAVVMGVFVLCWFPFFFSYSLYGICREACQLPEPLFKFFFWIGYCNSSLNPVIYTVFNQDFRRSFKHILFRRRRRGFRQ
T2 sequence (P19328 whole entry): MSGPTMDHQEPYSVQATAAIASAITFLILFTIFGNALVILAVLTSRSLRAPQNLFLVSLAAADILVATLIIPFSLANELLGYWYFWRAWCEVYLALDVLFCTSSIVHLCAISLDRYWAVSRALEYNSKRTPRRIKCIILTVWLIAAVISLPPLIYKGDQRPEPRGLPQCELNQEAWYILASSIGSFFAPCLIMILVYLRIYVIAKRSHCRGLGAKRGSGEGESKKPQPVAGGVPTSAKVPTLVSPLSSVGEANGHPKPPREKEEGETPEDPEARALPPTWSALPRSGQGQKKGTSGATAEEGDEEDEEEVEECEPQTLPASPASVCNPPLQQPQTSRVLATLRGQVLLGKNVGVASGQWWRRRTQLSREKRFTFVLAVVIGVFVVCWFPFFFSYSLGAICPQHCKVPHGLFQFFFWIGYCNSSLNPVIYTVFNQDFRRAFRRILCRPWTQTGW
T2 sequence (P22909 whole entry): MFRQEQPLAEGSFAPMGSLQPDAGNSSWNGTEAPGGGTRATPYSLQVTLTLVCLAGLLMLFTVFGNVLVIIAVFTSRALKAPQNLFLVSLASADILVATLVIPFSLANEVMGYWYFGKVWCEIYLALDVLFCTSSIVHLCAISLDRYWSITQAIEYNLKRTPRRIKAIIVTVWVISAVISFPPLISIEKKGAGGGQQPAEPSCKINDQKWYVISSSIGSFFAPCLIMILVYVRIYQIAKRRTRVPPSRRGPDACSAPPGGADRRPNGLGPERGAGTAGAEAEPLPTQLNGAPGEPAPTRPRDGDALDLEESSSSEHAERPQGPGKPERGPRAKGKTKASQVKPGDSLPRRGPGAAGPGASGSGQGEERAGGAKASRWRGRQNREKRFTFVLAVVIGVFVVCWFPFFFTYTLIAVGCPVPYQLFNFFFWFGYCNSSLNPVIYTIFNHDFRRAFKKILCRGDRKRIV

Ki [1] | pA2 [2] | SMILES
148 nM | 7.19 | CC1=C(CC2=NCCN2)CCc2ccccc21.Cl
78 nM | 7.76 | C1=C(CC2=NCCN2)CCc2ccccc21.Cl [NAPAMEZOLE HYDROCHLORIDE]
